Assay results: ChEMBL document CHEMBL3351863, “Optimization of 2-phenyl-pyrimidine-4-carboxamides towards potent, orally bioavailable and selective P2Y(12) antagonists for inhibition of platelet aggregation” (Bioorg Med Chem Lett, 2014); call rule not given here

Columns and labels:
[1] = target: Cytochrome P450 2C9 (Homo sapiens, UniProt P11712); assay: Inhibition of CYP2C9 in human liver microsomes assessed as reduction in diclofenac 4'-hydroxylation; assay type: ADME
[2] = target: P2Y purinoceptor 12 (Homo sapiens, UniProt Q9H244); assay: Displacement of [3H]-2-methyl-thio-adenosine 5'-diphosphate from human recombinant P2Y12 expressed in CHO cell membranes by scintillation counting method
How it was run: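 CHO cells expressing recombinant P2Y₁₂ receptors, incubated with tritium-labeled 2-methyl-thio-adenosine 5'-diphosphate plus test compound; IC₅₀ from displacement curves, each point in triplicate; reference compound run with every compound set, and set re-analyzed if its IC₅₀ fell outside pre-set 95% confidence interval.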

[3] = system: Platelet; assay: Inhibition of ADP-induced platelet aggregation in human platelet rich plasma by in-vitro light transmission aggregometry assay; assay type: functional
How it was run: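 Human platelet-rich plasma incubated with compound, aggregation induced by 3 µM ADP and read by light transmission aggregometry; IC₅₀ derived from concentration–response curve.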

[4] = system: Liver microsome; assay: Metabolic stability assay in human liver microsomes assessed as parent drug disappearance at 1 uM after 20 mins by HPLC and mass spectrometry method; assay type: ADME
[5] = Solubility in basic pH; assay type: physicochemical
[6] = system: Liver microsome; assay: Metabolic stability assay in rat liver microsomes assessed as parent drug disappearance at 1 uM after 20 mins by HPLC and mass spectrometry method; assay type: ADME
[7] = target: T1, Cytochrome P450 3A4 (Homo sapiens, UniProt P08684); assay: Inhibition of CYP3A4 in human liver microsomes assessed as reduction in midazolam 1'-hydroxylation; assay type: ADME
[8] = system: Platelet; assay: Inhibition of ADP-induced platelet aggregation in human platelet rich plasma assessed as remaining activity at 500 nM by in-vitro light transmission aggregometry assay; assay type: functional
How it was run: (§1)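 Light transmission aggregometry in human platelet-rich plasma; compound incubated, aggregation triggered with 3 µM ADP; remaining activity (RA) recorded at a single compound level (1000, 500 or 100 nM).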

[9] = target: T1, Cytochrome P450 3A4; assay: Inhibition of CYP3A4 in human liver microsomes assessed as reduction in testosterone 6beta-hydroxylation; assay type: ADME
[10] = target: Cytochrome P450 2D6 (Homo sapiens, UniProt P10635); assay: Inhibition of CYP2D6 in human liver microsomes assessed as reduction in dextromethorphan-O demethylation; assay type: ADME
[11] = system: Platelet; assay: Inhibition of ADP-induced platelet aggregation in human platelet rich plasma assessed as remaining activity at 100 nM by in-vitro light transmission aggregometry assay; assay type: functional; how it was run: as §1
[12] = target: Voltage-gated inwardly rectifying potassium channel KCNH2 (Homo sapiens, UniProt Q12809); assay: Inhibition of human ERG expressed in HEK cells by patch-clamp assay; assay type: cell-based; settings: hek293
[13] = Potency shift, ratio of IC50 for inhibition of ADP-induced platelet aggregation in human platelet rich plasma to IC50 for displacement of [3H]-2-methyl-thio-adenosine 5'-diphosphate from human recombinant P2Y12 expressed in CHO cell membranes
[14] = Solubility in neutral pH; assay type: physicochemical
[15] = system: Platelet; assay: Inhibition of ADP-induced platelet aggregation in human platelet rich plasma assessed as remaining activity at 1000 nM by in-vitro light transmission aggregometry assay; assay type: functional; how it was run: as §1

Chain of Voltage-gated inwardly rectifying potassium channel KCNH2 (Q12809 whole entry): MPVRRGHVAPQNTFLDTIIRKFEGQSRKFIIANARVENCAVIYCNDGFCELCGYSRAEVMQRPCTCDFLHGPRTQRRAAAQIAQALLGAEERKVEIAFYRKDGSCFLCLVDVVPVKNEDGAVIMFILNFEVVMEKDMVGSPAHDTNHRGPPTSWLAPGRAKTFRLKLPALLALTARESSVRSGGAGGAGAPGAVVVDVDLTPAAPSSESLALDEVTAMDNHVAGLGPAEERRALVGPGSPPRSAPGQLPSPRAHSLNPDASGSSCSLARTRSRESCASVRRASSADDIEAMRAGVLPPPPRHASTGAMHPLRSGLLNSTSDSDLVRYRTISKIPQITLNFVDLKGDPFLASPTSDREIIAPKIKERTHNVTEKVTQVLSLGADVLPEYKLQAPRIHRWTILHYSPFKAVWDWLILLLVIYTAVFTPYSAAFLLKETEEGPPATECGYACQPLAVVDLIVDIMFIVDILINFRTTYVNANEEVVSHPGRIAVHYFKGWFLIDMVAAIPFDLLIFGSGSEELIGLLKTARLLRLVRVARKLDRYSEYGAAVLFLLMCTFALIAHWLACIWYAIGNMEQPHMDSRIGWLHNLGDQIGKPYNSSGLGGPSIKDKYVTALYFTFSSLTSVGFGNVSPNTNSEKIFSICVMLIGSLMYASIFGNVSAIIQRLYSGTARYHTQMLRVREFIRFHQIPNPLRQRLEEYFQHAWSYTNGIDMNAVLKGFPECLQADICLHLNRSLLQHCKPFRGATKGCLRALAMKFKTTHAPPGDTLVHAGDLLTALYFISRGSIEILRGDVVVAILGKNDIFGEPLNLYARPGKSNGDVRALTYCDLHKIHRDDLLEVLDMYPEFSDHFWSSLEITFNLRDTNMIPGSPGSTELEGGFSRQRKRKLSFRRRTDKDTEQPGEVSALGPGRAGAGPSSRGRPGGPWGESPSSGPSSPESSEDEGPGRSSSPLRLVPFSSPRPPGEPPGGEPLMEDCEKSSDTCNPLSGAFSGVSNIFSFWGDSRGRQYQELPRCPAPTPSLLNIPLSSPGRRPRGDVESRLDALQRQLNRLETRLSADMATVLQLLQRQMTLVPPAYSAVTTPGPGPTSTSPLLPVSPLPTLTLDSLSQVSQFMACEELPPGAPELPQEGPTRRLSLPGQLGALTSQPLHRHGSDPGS
Chain of P2Y purinoceptor 12 (Q9H244 whole entry): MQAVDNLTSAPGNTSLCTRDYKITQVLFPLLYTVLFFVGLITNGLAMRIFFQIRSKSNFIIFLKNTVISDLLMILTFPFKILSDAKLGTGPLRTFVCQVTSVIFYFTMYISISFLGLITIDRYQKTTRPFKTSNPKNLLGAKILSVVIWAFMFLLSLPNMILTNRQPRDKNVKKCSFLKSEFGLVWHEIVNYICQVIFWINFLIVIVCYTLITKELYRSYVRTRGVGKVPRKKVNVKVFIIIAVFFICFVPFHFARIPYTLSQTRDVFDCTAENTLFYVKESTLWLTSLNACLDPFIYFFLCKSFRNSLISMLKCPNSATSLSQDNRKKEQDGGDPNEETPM
Chain of Cytochrome P450 2D6 (P10635 whole entry): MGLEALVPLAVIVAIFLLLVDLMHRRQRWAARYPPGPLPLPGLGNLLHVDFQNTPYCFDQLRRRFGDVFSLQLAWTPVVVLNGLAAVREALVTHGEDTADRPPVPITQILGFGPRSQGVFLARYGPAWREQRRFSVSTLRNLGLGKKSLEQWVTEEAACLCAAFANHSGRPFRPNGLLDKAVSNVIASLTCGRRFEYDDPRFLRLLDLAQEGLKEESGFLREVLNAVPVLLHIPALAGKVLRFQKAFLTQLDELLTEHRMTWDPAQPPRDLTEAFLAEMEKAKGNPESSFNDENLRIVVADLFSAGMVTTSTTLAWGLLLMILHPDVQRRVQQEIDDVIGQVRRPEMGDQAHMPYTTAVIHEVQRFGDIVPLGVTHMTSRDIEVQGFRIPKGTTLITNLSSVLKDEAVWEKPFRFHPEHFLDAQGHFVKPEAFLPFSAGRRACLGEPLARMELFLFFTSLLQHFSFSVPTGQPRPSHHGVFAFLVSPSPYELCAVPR
Chain of Cytochrome P450 2C9 (P11712 whole entry): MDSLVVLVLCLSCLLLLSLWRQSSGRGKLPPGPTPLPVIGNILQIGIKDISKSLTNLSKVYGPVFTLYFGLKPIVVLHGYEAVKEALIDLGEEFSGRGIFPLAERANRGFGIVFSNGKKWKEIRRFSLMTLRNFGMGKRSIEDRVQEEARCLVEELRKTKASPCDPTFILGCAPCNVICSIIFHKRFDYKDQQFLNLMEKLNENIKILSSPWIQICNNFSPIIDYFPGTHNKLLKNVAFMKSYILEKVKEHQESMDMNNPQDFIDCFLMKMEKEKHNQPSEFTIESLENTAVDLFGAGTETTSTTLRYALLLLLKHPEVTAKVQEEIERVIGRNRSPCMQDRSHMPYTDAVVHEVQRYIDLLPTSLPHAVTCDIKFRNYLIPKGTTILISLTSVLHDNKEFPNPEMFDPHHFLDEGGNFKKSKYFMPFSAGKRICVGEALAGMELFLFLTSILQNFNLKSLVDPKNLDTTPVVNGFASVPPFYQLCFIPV
T1 sequence (P08684 whole entry): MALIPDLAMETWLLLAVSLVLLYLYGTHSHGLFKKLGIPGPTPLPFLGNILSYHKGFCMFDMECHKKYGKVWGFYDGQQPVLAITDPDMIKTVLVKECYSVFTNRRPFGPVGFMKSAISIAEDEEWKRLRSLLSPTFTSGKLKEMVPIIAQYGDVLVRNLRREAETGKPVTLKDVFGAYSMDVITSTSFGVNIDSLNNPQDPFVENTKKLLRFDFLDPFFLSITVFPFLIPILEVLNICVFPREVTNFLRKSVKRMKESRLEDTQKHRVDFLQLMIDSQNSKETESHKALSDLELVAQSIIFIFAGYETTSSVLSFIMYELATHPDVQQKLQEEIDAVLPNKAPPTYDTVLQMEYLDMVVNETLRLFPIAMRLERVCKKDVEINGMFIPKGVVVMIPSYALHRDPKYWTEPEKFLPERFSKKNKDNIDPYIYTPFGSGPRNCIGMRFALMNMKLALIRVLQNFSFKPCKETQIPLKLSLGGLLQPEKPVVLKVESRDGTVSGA

Row | SMILES | inhibition (INH) [1] | IC50 [2] | IC50 ([3]; platelet) | Stability [4] | solubility [5] | Stability [6] | inhibition (INH) [7] | inhibition (INH) [9] | inhibition (INH) [10] | solubility [14] | IC50 ([3]; Homo sapiens, Platelet, Plasma) | Activity [8] | Activity [11] | inhibition (INH) [12] | Ratio IC50 [13] | Activity [15]
1 | CCOC(=O)N1CCN(C(=O)[C@H](CCC(=O)O)NC(=O)c2cc(-c3cn[nH]c3)nc(-c3ccccc3)n2)CC1 | Not Active | – | – | Stable | soluble | Stable | Not Active | Not Active | Not Active | soluble | – | >60% | – | Not Active | – | >30%
2 | CCOC(=O)N1CCN(C(=O)[C@H](CCC(=O)O)NC(=O)c2cc([C@H]3C[C@@H]3CO)nc(-c3ccccc3)n2)CC1 (racemic) | Not Active | 23 nM | – | Stable | soluble | Stable | Not Active | Not Active | Not Active | soluble | 71 nM | <30% | <70% | Not Active | 3.1 | –
3 | CCOC(=O)N1CCN(C(=O)[C@H](CCC(=O)O)NC(=O)c2cc(N3CC[C@H](O)C3)nc(-c3ccccc3)n2)CC1 | Not Active | 46 nM | – | Stable | soluble | Stable | Not Active | Not Active | Not Active | soluble | 68 nM | <30% | <70% | Not Active | 1.5 | –
4 | CCOC(=O)N1CCN(C(=O)[C@H](CCC(=O)O)NC(=O)c2cc(-c3ccsc3)nc(-c3ccccc3)n2)CC1 | Not Active | 11 nM | – | Stable | soluble | Stable | Not Active | Not Active | Not Active | soluble | – | >60% | – | Not Active | – | >30%
5 | CCOC(=O)N1CCN(C(=O)[C@H](CCC(=O)O)NC(=O)c2cc(NS(=O)(=O)CC)nc(-c3ccccc3)n2)CC1 | Not Active | 142 nM | – | Stable | soluble | Stable | Not Active | Not Active | Not Active | soluble | – | >60% | – | Not Active | – | >30%
6 | CCOC(=O)N1CCN(C(=O)[C@H](CCC(=O)O)NC(=O)c2cc(N3CC[C@@H](O)C3)nc(-c3ccccc3)n2)CC1 | Not Active | 52 nM | – | Stable | soluble | Stable | Not Active | Not Active | Not Active | soluble | 99 nM | <30% | <70% | Not Active | 1.9 | –
7 | CCOC(=O)N1CCN(C(=O)[C@H](CCC(=O)O)NC(=O)c2cc(NCCC(=O)O)nc(-c3ccccc3)n2)CC1 | Not Active | 198 nM | – | Stable | soluble | Stable | Not Active | Not Active | Not Active | soluble | – | >60% | – | Not Active | – | >30%

Further molecules by falling IC50 [2], results first:

Row | inhibition (INH) [1] | IC50 [2] | IC50 ([3]; platelet) | Stability [4] | solubility [5] | Stability [6] | inhibition (INH) [7] | inhibition (INH) [9] | inhibition (INH) [10] | solubility [14] | IC50 ([3]; Homo sapiens, Platelet, Plasma) | SMILES | Activity [8] | Activity [11] | inhibition (INH) [12] | Ratio IC50 [13] | Activity [15]
8 | Not Active | 219 nM | – | Stable | soluble | Stable | Not Active | Not Active | Not Active | soluble | – | CCOC(=O)N1CCN(C(=O)[C@H](CCC(=O)O)NC(=O)c2cc(NC(=O)C3CCCCC3)nc(-c3ccccc3)n2)CC1 | >60% | – | Not Active | – | >30%
9 | Not Active | 177 nM | – | Stable | soluble | Stable | Not Active | Not Active | Not Active | soluble | – | CCOC(=O)N1CCN(C(=O)[C@H](CCC(=O)O)NC(=O)c2cc(Nc3ccccc3)nc(-c3ccccc3)n2)CC1 | >60% | – | Not Active | – | >30%
10 | Not Active | 122 nM | – | Stable | soluble | Stable | Not Active | Not Active | Not Active | soluble | – | CCOC(=O)N1CCN(C(=O)[C@H](CCC(=O)O)NC(=O)c2cc(NCc3ccccc3)nc(-c3ccccc3)n2)CC1 | >60% | – | Not Active | – | >30%
11 | Not Active | 76 nM | – | Stable | soluble | Stable | Not Active | Not Active | Not Active | soluble | 86 nM | CCOC(=O)N1CCN(C(=O)[C@H](CCC(=O)O)NC(=O)c2cc(N3CCC(N)C3)nc(-c3ccccc3)n2)CC1 (stereo partly drawn) | <30% | <70% | Not Active | 1.1 | –
12 | Not Active | 64 nM | – | Stable | soluble | Stable | Not Active | Not Active | Not Active | soluble | – | CCOC(=O)N1CCN(C(=O)[C@H](CCC(=O)O)NC(=O)c2cc(-c3ccccc3)nc(-c3ccccc3)n2)CC1 | >60% | – | Not Active | – | >30%
13 | Not Active | 56 nM | – | Stable | soluble | Stable | Not Active | Not Active | Not Active | soluble | 55 nM | CCOC(=O)N1CCN(C(=O)[C@H](CCC(=O)O)NC(=O)c2cc(NC(C)CO)nc(-c3ccccc3)n2)CC1 (stereo partly drawn) | <30% | <70% | Not Active | 0.98 | –
14 | Not Active | 39 nM | 192 nM | Stable | soluble | Stable | Not Active | Not Active | Not Active | soluble | – | CCOC(=O)N1CCN(C(=O)[C@H](CCC(=O)O)NC(=O)c2cc([C@H]3C[C@@H]3COC)nc(-c3ccccc3)n2)CC1 (racemic) | <30% | <70% | Not Active | 4.9 | –
15 | Not Active | 21 nM | – | Stable | soluble | Stable | Not Active | Not Active | Not Active | soluble | 121 nM | CCOC(=O)N1CCN(C(=O)[C@H](CCC(=O)O)NC(=O)c2cc(C(C)(C)CO)nc(-c3ccccc3)n2)CC1 | <30% | <70% | Not Active | 5.8 | –
